Experimental data taken from ChEMBL document CHEMBL1153382 (J Med Chem, 2009).
Calls of active or inactive are those of the source. No cut-off for these calls is given here.

Key:
[1] = target: T1, 5-hydroxytryptamine receptor 2A (Homo sapiens, UniProt P28223); assay: Agonist activity at human 5HT2A receptor expressed in HEK293 cells at 10 uM assessed as calcium flux by FLIPR assay relative to serotonin; type: functional, cell-based
[2] = target: T1, 5-hydroxytryptamine receptor 2A; assay: Agonist activity at human 5HT2A receptor expressed in HEK293 cells assessed as calcium flux by FLIPR assay; type: functional, cell-based
[3] = target: T2, 5-hydroxytryptamine receptor 2B (Homo sapiens, UniProt P41595); assay: Agonist activity at human 5HT2B receptor expressed in HEK293 cells assessed as calcium flux by FLIPR assay; type: functional, cell-based
[4] = target: T2, 5-hydroxytryptamine receptor 2B; assay: Agonist activity at human 5HT2B receptor expressed in HEK293 cells at 10 uM assessed as calcium flux by FLIPR assay relative to serotonin; type: functional, cell-based
[5] = target: T3, 5-hydroxytryptamine receptor 2C (Homo sapiens, UniProt P28335); assay: (§1) Agonist activity at human 5HT2C receptor expressed in HEK293 cells assessed as calcium flux by FLIPR assay; type: functional, cell-based
T3 sequence (P28335 whole entry): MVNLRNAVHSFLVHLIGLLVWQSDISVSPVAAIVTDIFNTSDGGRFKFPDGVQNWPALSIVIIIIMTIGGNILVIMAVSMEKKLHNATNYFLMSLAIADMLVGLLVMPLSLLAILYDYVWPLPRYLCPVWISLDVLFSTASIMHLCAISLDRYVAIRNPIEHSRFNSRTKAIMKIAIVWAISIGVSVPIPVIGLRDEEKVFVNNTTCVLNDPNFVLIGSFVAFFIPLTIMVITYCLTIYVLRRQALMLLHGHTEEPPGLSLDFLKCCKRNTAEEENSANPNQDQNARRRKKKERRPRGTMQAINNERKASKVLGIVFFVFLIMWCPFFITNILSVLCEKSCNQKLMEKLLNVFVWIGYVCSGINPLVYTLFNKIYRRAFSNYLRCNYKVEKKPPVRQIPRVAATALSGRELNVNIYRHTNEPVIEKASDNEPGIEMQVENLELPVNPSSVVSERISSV

[6] = target: T4, 5-hydroxytryptamine receptor 2C (Homo sapiens) (UniProt P28335); assay: Agonist activity at human 5HT2C receptor expressed in HEK293 cells at 10 uM assessed as calcium flux by FLIPR assay relative to serotonin; type: functional, cell-based
T4 sequence (whole entry): T3 sequence (P28335 whole entry)

[7] = target: Serotonin 2 receptors; 5-HT2a & 5-HT2c (Homo sapiens) (UniProt P28223+P28335); assay: Selectivity ratio of EC50 for human 5HT2A receptor to EC50 for human 5HT2C receptor
Homo sapiens = species: Homo sapiens; assay: Selectivity ratio of EC50 for human 5HT2B receptor to EC50 for human 5HT2C receptor
[8] = target: T1, 5-hydroxytryptamine receptor 2A; assay: Displacement of [3H]ketanserin from human 5HT2A receptor
[9] = target: T2, 5-hydroxytryptamine receptor 2B; assay: Displacement of [3H]LSD from human 5HT2B receptor
[10] = target: T3, 5-hydroxytryptamine receptor 2C; assay: Displacement of [3H]mesulergine from 5HT2C receptor
[11] = target: Sodium-dependent serotonin transporter (Homo sapiens, UniProt P31645); assay: Displacement of [3H]citalopram from SERT
[12] = target: Sodium-dependent noradrenaline transporter (Homo sapiens, UniProt P23975); assay: Displacement of [3H]nisoxetine from NET
[13] = target: Sodium-dependent dopamine transporter (Homo sapiens, UniProt Q01959); assay: Displacement of [3H]WIN-35428 from DAT
[14] = Selectivity ratio of Ki for human 5HT2A receptor to Ki for 5HT2C receptor
[15] = Selectivity ratio of Ki for human 5HT2B receptor to Ki for 5HT2C receptor
Mus musculus [16] = assay: Antidepressant activity in C57BL/6J mouse assessed as decrease in immobility time at 10 mg/kg, ip administered 30 mins prior to testing measured every 1 min for 6 mins by forced swim test relative to control; type: functional
Outline: (§2)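 Male C57BL/6J mice, 9 weeks old, housed 4 per cage on a 12 h light-dark cycle. Compound given ip in 10% DMSO in saline 30 min before testing. Each mouse was placed alone in a glass cylinder holding 12 cm of water at 23 ± 1 °C. Immobility (floating posture) was scored every 1 min over a 6 min trial and compared with vehicle.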

[17] = target: T4, 5-hydroxytryptamine receptor 2C (Homo sapiens); assay: as §1; type: functional, cell-based
Mus musculus [18] = assay: Antidepressant activity in C57BL/6J mouse assessed as decrease in immobility time at 30 mg/kg, ip administered 30 mins prior to testing measured every 1 min for 6 mins by forced swim test relative to control; type: functional; design: scale not given: the % may be the effect or the level left; conditions: route intraperitoneal; outline: as §2
Mus musculus [19] = assay: Antidepressant activity in C57BL/6J mouse assessed as decrease in immobility time at 60 mg/kg, ip administered 30 mins prior to testing measured every 1 min for 6 mins by forced swim test relative to control; type: functional; design: scale not given: the % may be the effect or the level left; conditions: route intraperitoneal; outline: as §2

Chain of Sodium-dependent noradrenaline transporter (P23975 whole entry): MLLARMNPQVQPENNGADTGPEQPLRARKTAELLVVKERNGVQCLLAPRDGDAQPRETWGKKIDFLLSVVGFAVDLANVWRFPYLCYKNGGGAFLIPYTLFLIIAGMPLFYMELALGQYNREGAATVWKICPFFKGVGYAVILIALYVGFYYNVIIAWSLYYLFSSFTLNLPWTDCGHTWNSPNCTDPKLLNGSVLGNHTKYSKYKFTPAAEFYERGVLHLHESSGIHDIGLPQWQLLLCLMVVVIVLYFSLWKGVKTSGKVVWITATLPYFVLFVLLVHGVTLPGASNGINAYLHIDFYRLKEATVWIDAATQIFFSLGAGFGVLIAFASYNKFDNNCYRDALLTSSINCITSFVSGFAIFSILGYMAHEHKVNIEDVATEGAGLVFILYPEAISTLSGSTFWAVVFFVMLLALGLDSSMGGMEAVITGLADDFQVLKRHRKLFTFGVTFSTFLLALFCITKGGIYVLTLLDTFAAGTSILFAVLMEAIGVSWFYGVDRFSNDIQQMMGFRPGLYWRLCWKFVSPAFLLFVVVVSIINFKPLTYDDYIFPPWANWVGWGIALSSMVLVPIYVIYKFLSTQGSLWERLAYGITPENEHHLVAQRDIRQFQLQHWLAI
Chain of Sodium-dependent dopamine transporter (Q01959 whole entry): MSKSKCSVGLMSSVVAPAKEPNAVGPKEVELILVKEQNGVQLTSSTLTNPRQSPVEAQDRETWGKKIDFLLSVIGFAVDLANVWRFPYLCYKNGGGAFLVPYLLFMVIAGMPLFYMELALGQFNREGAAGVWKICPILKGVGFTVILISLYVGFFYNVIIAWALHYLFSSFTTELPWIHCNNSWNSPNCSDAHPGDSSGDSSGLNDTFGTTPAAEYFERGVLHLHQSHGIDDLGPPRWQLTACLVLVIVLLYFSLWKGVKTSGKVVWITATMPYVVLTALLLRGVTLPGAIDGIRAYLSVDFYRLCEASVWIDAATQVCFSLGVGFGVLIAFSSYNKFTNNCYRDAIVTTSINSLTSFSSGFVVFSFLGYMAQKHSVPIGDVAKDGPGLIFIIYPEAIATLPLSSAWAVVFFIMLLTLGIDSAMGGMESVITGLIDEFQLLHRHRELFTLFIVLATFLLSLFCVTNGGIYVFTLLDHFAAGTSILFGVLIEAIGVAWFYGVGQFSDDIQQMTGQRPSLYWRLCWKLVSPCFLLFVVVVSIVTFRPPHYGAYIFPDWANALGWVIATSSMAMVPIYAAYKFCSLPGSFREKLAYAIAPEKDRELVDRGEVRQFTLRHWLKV
T1 sequence (P28223 whole entry): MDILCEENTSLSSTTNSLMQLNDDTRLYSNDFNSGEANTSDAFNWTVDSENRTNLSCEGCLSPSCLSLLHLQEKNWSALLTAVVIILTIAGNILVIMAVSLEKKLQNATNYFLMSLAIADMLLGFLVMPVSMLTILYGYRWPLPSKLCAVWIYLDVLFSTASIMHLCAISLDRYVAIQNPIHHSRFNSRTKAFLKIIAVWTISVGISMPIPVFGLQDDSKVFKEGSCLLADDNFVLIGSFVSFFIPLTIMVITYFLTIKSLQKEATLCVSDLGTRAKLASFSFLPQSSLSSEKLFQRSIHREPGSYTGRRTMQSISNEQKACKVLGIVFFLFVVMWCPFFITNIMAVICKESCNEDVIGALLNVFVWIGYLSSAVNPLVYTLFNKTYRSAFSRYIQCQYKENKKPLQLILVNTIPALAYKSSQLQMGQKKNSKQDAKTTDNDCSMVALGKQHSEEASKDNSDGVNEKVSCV
Chain of Serotonin 2 receptors; 5-HT2a & 5-HT2c (Homo sapiens) (P28223 whole entry, looked up, one chain of several): as the sequence (P28223 whole entry) above
T2 sequence (P41595 whole entry): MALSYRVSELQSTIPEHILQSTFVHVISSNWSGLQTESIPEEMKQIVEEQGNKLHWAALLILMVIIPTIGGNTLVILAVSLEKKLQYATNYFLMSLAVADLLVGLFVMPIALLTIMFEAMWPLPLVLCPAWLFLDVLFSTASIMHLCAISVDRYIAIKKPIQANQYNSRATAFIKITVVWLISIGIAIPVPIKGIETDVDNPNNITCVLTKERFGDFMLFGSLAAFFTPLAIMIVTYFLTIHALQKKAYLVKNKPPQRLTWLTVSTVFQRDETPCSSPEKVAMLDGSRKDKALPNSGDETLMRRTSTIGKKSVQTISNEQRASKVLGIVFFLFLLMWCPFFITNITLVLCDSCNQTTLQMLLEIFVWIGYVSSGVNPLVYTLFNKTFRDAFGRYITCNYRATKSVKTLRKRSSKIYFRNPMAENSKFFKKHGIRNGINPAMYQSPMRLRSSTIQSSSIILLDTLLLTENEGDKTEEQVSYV
Chain of Sodium-dependent serotonin transporter (P31645 whole entry): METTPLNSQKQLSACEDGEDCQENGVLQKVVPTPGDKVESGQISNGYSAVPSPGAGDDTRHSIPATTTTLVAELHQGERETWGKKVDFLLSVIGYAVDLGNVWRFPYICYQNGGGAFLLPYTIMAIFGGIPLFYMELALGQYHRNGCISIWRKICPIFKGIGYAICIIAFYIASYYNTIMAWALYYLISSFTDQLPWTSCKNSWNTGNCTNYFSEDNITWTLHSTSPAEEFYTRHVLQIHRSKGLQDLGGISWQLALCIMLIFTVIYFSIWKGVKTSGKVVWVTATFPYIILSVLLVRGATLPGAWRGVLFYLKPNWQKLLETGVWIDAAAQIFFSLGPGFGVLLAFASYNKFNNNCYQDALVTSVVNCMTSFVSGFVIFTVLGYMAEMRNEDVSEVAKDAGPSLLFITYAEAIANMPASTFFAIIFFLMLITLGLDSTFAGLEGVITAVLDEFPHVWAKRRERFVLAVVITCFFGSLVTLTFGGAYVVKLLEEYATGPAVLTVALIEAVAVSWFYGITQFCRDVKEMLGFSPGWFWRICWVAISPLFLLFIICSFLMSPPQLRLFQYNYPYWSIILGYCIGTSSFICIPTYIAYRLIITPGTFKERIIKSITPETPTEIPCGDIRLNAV

Row | Compound | Emax [1] [%] | Emax [4] [%] | Emax [6] [%] | Ratio EC50 [7] | Ratio EC50 (Homo sapiens) | Ratio Ki [14] | Ratio Ki [15] | Activity [2] | further results
1 | NC[C@H]1C[C@@H]1c1ccccc1Br | 76 | 102 | 116 | 86 | 17 | 3.7 | 0.24 | – | EC50 [2]: 67 nM; EC50 [3]: 13 nM; EC50 [5]: 0.78 nM; Ki [8]: 246 nM; Ki [9]: 16 nM; Ki [10]: 66 nM; Ki [11]: 3820 nM; Ki [12]: 3400 nM; Ki [13]: 2110 nM
2 | CN[C@H]1CC[C@@H](c2ccc(Cl)c(Cl)c2)c2ccccc21 | – | – | – | – | – | – | – | – | Activity (Mus musculus [16]): Active
3 | CN(C)[C@H]1C[C@@H]1c1ccccc1 (racemic) | < 12 | -2 | < 12 | – | – | – | – | inactive | Activity [3]: inactive; Activity [17]: inactive
4 | CN[C@H]1C[C@@H]1c1ccccc1 (racemic) | < 12 | 6 | < 12 | – | – | – | – | inactive | Activity [3]: inactive; Activity [17]: inactive
5 | c1ccc(CN[C@H]2C[C@@H]2c2ccccc2)cc1 (racemic) | < 12 | -1 | < 12 | – | – | – | – | inactive | Activity [3]: inactive; Activity [17]: inactive
6 | Cc1cccc([C@H]2C[C@@H]2CN)c1.Cl (relative stereo) | 86 | 93 | 95 | 123 | 14 | 6.9 | 0.32 | – | Activity (Mus musculus [16]; route intraperitoneal): 28%; Activity (Mus musculus [18]): 38%; Activity (Mus musculus [19]): 38%
7 | NC[C@H]1C[C@@H]1c1cccc(C#CCCCCO)c1 (relative stereo) | < 12 | 17 | 79 | > 30 | > 1 | – | – | inactive | EC50 [3]: 1740 nM; EC50 [5]: 332 nM
8 | NC[C@H]1C[C@@H]1c1ccccc1C#CCCCCO (relative stereo) | < 12 | 84 | 88 | > 43 | 0.88 | – | – | inactive | EC50 [3]: 204 nM; EC50 [5]: 232 nM
9 | NC[C@@H]1C[C@H]1c1ccccc1Br (relative stereo) [listing 1 of 2 here] | – | – | – | – | – | – | – | – | EC50 [2]: 94 nM; EC50 [3]: 4.8 nM; EC50 [5]: 1.3 nM; Ki [8]: 655 nM; Ki [9]: 22 nM; Ki [10]: 124 nM; Ki [11]: 2720 nM; Ki [12]: 2730 nM; Ki [13]: > 10000 nM
10 | NC[C@@H]1C[C@H]1c1ccccc1Br (relative stereo) [listing 2 of 2 here] | 71 | 86 | 76 | 73 | 3.7 | 5.3 | 0.18 | – | –
11 | NC[C@H]1C[C@@H]1c1ccc(F)cc1 (relative stereo) | 67 | 89 | 93 | 47 | 1.9 | 11.5 | 0.37 | – | –
12 | NC[C@H]1C[C@@H]1c1ccc(F)cc1Cl (relative stereo) | 91 | 97 | 100 | 30 | 7.3 | 1.2 | 0.08 | – | –
13 | NC[C@H]1C[C@@H]1c1ccc(O)cc1 (relative stereo) | < 12 | < 12 | < 12 | – | – | – | – | inactive | Activity [3]: inactive; Activity [17]: inactive
14 | C[C@H]1CNCCc2ccc(Cl)cc21 [LORCASERIN] | 26 | – | 124 | – | – | – | – | – | Ki [12]: > 10000 nM; Ki [13]: > 10000 nM
